Results as given in ChEMBL document CHEMBL1123589, “Phenylpiperazine-based radiopharmaceuticals for brain imaging. 3. Synthesis and evaluation of radioiodinated 1-alkyl-4-phenylpiperazines” (J Med Chem, 1987).
Values joined by “and” are separate entries in the source; they are usually repeats but may differ in a detail not shown here. Equal values may be shown once.

Key:
Conditions in all cases: in vivo
[1] = system: Canis familiaris; experiment: The biodistribution of the [131I]-labeled compound in dog (mass= 5.7 kg), 2 hr after intravenous injection was evaluated in brain (ID.kg/g); assay type: ADME, organism-based, Canis lupus familiaris
Procedure, shortened: (§1)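 One female dog (5.7 kg) premedicated im with acepromazine maleate, then anesthetized iv with sodium nembutal/saline (1:1). Given 1.0 mCi iv of ¹³¹I-labeled agent. Killed 2 h post-dose with iv nembutal. Tissues excised, weighed and counted; blood, fat and muscle masses estimated as 7.5%, 27.5% and 40% of body weight. Expressed as % ID/organ and % ID·kg/g.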

[2] = system: Canis familiaris; experiment: The biodistribution of the [131I]-labeled compound in dog (mass= 5.7 kg), 2 hr after intravenous injection was evaluated in cerebellum (ID.kg/g); assay type: ADME, organism-based, Canis lupus familiaris; procedure, shortened: as §1
[3] = system: Canis familiaris; experiment: The biodistribution of the [131I]-labeled compound in dog (mass= 5.7 kg), 2 hr after intravenous injection was evaluated in cortex; assay type: ADME, organism-based, Canis lupus familiaris; procedure, shortened: as §1
[4] = system: Canis familiaris; experiment: The biodistribution of the [131I]-labeled compound in dog (mass= 5.7 kg), 2 hr after intravenous injection was evaluated in cortex (ID.kg/g); assay type: ADME, organism-based, Canis lupus familiaris; procedure, shortened: as §1
[5] = system: Canis familiaris; experiment: The biodistribution of the [131I]-labeled compound in dog (mass= 5.7 kg), 2 hr after intravenous injection was evaluated in fat (ID.kg/g); assay type: ADME, organism-based, Canis lupus familiaris, Adipose tissue; procedure, shortened: as §1
[6] = system: Rattus norvegicus; experiment: The biodistribution of the [125I]-labeled compound in rats after intravenous injection was evaluated in adrenal at 1.00 hrs; value ranges from 0.80-1.14 (ID.kg/g); assay type: ADME, organism-based
Procedure, shortened: (§2)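 Male Sprague-Dawley rats (250–300 g) under ether anesthesia were given an iv injection of no-carrier-added 125I-labelled agent (10–15 μCi in 0.1 mL saline). The agent was iodinated with chloramine-T in acetate buffer and purified by C-18 HPLC. Groups of N = 3 were killed at 0.25, 1 and 4 h. Blood and tissues were weighed and γ-counted. Values are % ID·kg/g, mean (range).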

[7] = system: Rattus norvegicus; experiment: The biodistribution of the [125I]-labeled compound in rats after intravenous injection was evaluated in adrenal at 4.00 hrs; value ranges from 0.81-1.19 (ID.kg/g); assay type: ADME, organism-based; procedure, shortened: as §2
[8] = system: Rattus norvegicus; experiment: The biodistribution of the [125I]-labeled compound in rats after intravenous injection was evaluated in blood at 0.25 hrs (ID.kg/g); assay type: ADME, organism-based; procedure, shortened: as §2
[9] = system: Rattus norvegicus; experiment: The biodistribution of the [125I]-labeled compound in rats after intravenous injection was evaluated in blood at 1.00 hrs (ID.kg/g); assay type: ADME, organism-based; procedure, shortened: as §2
[10] = system: Rattus norvegicus; experiment: The biodistribution of the [125I]-labeled compound in rats after intravenous injection was evaluated in heart at 0.25 hrs; value ranges from 0.26-0.32 (ID.kg/g); assay type: ADME, organism-based; procedure, shortened: as §2
[11] = system: Rattus norvegicus; experiment: The biodistribution of the [125I]-labeled compound in rats after intravenous injection was evaluated in heart at 1.00 hrs; value ranges from 0.26-0.37 (ID.kg/g); assay type: ADME, organism-based
Procedure, shortened: (§3)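 Male Sprague-Dawley rats (250–300 g), under ether anesthesia, given 10–15 μCi of the NCA ¹²⁵I-labeled agent iv in 0.1 mL saline. Groups of N = 3 were killed at 0.25, 1 or 4 h. Blood and tissues were removed, weighed and counted in a γ-well scintillation counter. Values are mean % ID·kg/g (range).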

[12] = system: Rattus norvegicus; experiment: The biodistribution of the [125I]-labeled compound in rats after intravenous injection was evaluated in lung at 4.00 hrs; value ranges from 0.45-0.67 (ID.kg/g); assay type: ADME, organism-based; procedure, shortened: as §3
[13] = system: Rattus norvegicus; experiment: The biodistribution of the [125I]-labeled compound in rats after intravenous injection was evaluated in muscle at 0.25 hrs (ID.kg/g); assay type: ADME, organism-based, Muscle tissue
Procedure, shortened: (§4)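 Male Sprague-Dawley rats (250–300 g) under ether anesthesia given iv 0.1 mL saline containing 10–15 μCi of NCA ¹²⁵I-labeled agent (chloramine-T iodination, HPLC-purified). Groups of 3 killed at 0.25, 1 and 4 h. Blood and tissues excised, weighed and γ-counted. Values are mean (range) of % injected dose × body mass (kg) per gram of tissue.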

[14] = system: Canis familiaris; experiment: The biodistribution of the [131I]-labeled compound in dog (mass= 5.7 kg), 2 hr after intravenous injection was evaluated in heart (ID.kg/g); assay type: ADME, organism-based, Canis lupus familiaris; procedure, shortened: as §1
[15] = system: Canis familiaris; experiment: The biodistribution of the [131I]-labeled compound in dog (mass= 5.7 kg), 2 hr after intravenous injection was evaluated in thyroid (ID.kg/g); assay type: ADME, organism-based, Canis lupus familiaris, Thyroid gland; procedure, shortened: as §1
[16] = system: Rattus norvegicus; experiment: The biodistribution of the [125I]-labeled compound in rats after intravenous injection was evaluated in thyroid at 4.00 hrs; value ranges from 4.85-5.46 (ID.kg/g); assay type: ADME, organism-based, Thyroid gland; procedure, shortened: as §4
[17] = system: Canis familiaris; experiment: The biodistribution of the [131I]-labeled compound in dog (mass= 5.7 kg), 2 hr after intravenous injection was evaluated in blood (ID.kg/g); assay type: ADME, organism-based, Canis lupus familiaris; procedure, shortened: as §1
[18] = system: Rattus norvegicus; experiment: The biodistribution of the [125I]-labeled compound in rats after intravenous injection was evaluated in thyroid at 0.25 hrs; value ranges from 3.39-4.05 (ID.kg/g); assay type: ADME, organism-based, Thyroid gland; procedure, shortened: as §4
[19] = system: Rattus norvegicus; experiment: The biodistribution of the [125I]-labeled compound in rats after intravenous injection was evaluated in fat at 0.25 hr; value ranges from 0.03-0.05 (ID.kg/g); assay type: ADME, organism-based, Adipose tissue; procedure, shortened: as §2
[20] = system: Rattus norvegicus; experiment: The biodistribution of the [125I]-labeled compound in rats after intravenous injection was evaluated in fat at 1.00 hrs (ID.kg/g); assay type: ADME, organism-based, Adipose tissue; procedure, shortened: as §2
[21] = system: Rattus norvegicus; experiment: The biodistribution of the [125I]-labeled compound in rats after intravenous injection was evaluated in brain at 1.00 hrs (ID.kg/g); assay type: ADME, organism-based; procedure, shortened: as §2
[22] = system: Rattus norvegicus; experiment: The biodistribution of the [125I]-labeled compound in rats after intravenous injection was evaluated in kidney at 1.00 hrs; value ranges from 0.52-0.61 (ID.kg/g); assay type: ADME, organism-based; procedure, shortened: as §3
[23] = system: Rattus norvegicus; experiment: The biodistribution of the [125I]-labeled compound in rats after intravenous injection was evaluated in kidney at 4.00 hrs; value ranges from 0.32-0.42 (ID.kg/g); assay type: ADME, organism-based; procedure, shortened: as §3
[24] = system: Rattus norvegicus; experiment: The biodistribution of the [125I]-labeled compound in rats after intravenous injection was evaluated in liver at 4.00 hrs; value ranges from 0.40-0.52 (ID.kg/g); assay type: ADME, organism-based; procedure, shortened: as §3
[25] = system: Rattus norvegicus; experiment: The biodistribution of the [125I]-labeled compound in rats after intravenous injection was evaluated in lung at 0.25 hrs; value ranges from 0.81-1.16 (ID.kg/g); assay type: ADME, organism-based; procedure, shortened: as §3
[26] = system: Rattus norvegicus; experiment: The biodistribution of the [125I]-labeled compound in rats after intravenous injection was evaluated in lung at 1.00 hrs; value ranges from 1.20-1.42( ID.kg/g); assay type: ADME, organism-based; procedure, shortened: as §3
[27] = system: Rattus norvegicus; experiment: The biodistribution of the [125I]-labeled compound in rats after intravenous injection was evaluated in heart at 4.00 hrs; value ranges from 0.11-0.15 (ID.kg/g); assay type: ADME, organism-based; procedure, shortened: as §3
[28] = system: Rattus norvegicus; experiment: The biodistribution of the [125I]-labeled compound in rats after intravenous injection was evaluated in kidney at 0.25 hr; value ranges from 0.48-0.58 (ID.kg/g); assay type: ADME, organism-based; procedure, shortened: as §3
[29] = system: Canis familiaris; experiment: The biodistribution of the [131I]-labeled compound in dog (mass= 5.7 kg), 2 hr after intravenous injection was evaluated in cerebellum; assay type: ADME, organism-based, Canis lupus familiaris; procedure, shortened: as §1
[30] = system: Rattus norvegicus; experiment: The biodistribution of the [125I]-labeled compound in rats after intravenous injection was evaluated in muscle at 1.00 hrs (ID.kg/g); assay type: ADME, organism-based, Muscle tissue; procedure, shortened: as §4

## CCCCN1CCN(c2ccc(I)cc2)CC1
[1]
  Biodistribution: 1.824% and 0.165%
[2]
  Biodistribution: 0.165%
[3]
  Biodistribution: 0.1%
[4]
  Biodistribution: 0.171%
[5]
  Biodistribution: 9.41% and 0.034%
[6]
  Biodistribution: 1.14%
[7]
  Biodistribution: 1.19%
[8]
  Biodistribution: 0.01 % ID·kg/g
[9]
  Biodistribution: 0.01 % ID·kg/g
[10]
  Biodistribution: 0.32%
[11]
  Biodistribution: 0.37%
[12]
  Biodistribution: 0.67%
[13]
  Biodistribution: 0.03 % ID·kg/g
[14]
  Biodistribution: 0.85%
[15]
  Biodistribution: 0.032% and 0.342%
[16]
  Biodistribution: 5.46%
[17]
  Biodistribution: 1.072% and 0.148%
[18]
  Biodistribution: 4.05%
[19]
  Biodistribution: 0.05%
[20]
  Biodistribution: 0.01 % ID·kg/g
[21]
  Biodistribution: 0.28%
[22]
  Biodistribution: 0.61%
[23]
  Biodistribution: 0.42%
[24]
  Biodistribution: 0.52%
[25]
  Biodistribution: 1.16%
[26]
  Biodistribution: 1.42%
[27]
  Biodistribution: 0.15%
[28]
  Biodistribution: 0.58%
[29]
  Biodistribution: 1.571%
[30]
  Biodistribution: 0.04 %ID·kg/g
